{"source": "paper PMC4636435", "about": "(Cell host & microbe, 2015)", "molecules": {"B1": {"name": "recombinant hCAP18, full-length human cathelicidin (natural protein)", "chain": "QVLSYKEAVLRAIDGINQRSSDANLYRLLDLDPRPTMDGDPDTPKPVSFTVKETVCPRTTQQSPEDCDFKKDGLVKRCMGTVTLNQARGSFDISCDKDNKRFALLGDFFRKSKEKIGKEFKRIVQRIKDFLRNLVPRTES"}, "B2": {"name": "hCAP18: full-length human cathelicidin precursor, recombinant, expressed from pET28a (protein)", "chain": "QVLSYKEAVLRAIDGINQRSSDANLYRLLDLDPRPTMDGDPDTPKPVSFTVKETVCPRTTQQSPEDCDFKKDGLVKRCMGTVTLNQARGSFDISCDKDNKRFALLGDFFRKSKEKIGKEFKRIVQRIKDFLRNLVPRTES", "modifications": "left off: His tag (from the vector pET28a), end not stated, state not stated"}, "B3": {"name": "recombinant M49 protein (natural protein)", "chain": "AEKKVEAKVEVAENNVSSVARREKELYDQIADLTDKNGEYLERIGELEERQKNLEKLEHQSQVAADKHYQEQAKKHQEYKQEQEERQKNQEQLERKYQREVEKRYQEQLQKQQQLETEKQISEASRKSLSRDLEASREAKKKVEADLAALTAEHQKLKEEKQISDASRQGLSRDLEASREAKKKVEADLAALTAEHQKLKEEKQISDASRQGLSRDLEASREAKKKVEADLAEANSKLQALEKLNKELEEGKKLSEKEKAELQARLEAEAKALKEQLAKQAEELAKLKGNQTPNAKVAPQANRSRSAMTQQKRTLPST"}}, "key": {"cathelicidin": {"system": "cathelicidin", "settings": "human cells; ref Liu et al., 2006; cited from earlier work"}, "wild-type and Δemm1 GAS": {"system": "wild-type and Δemm1 GAS", "experiment": "Resistance of wild-type and Δemm1 GAS to antimicrobial peptides", "type": "cell-based, Streptococcus pyogenes (group A Streptococcus)", "settings": "serum-free DMEM with 10% THB, 24 h; for M1-dependent protection of GAS from killing by the peptide: wild-type vs. Δemm1 GAS", "procedure,_shortened": "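GAS M1T1 5448 and isogenic Δemm1 were grown overnight at 37°C, diluted 1:40 in Todd-Hewitt broth, grown statically at 37°C to OD600 0.400, then PBS-washed. 2×10^5 bacteria in serum-free DMEM with phenol red and 10% THB were exposed to cathelicidin- or defensin-family peptides. MIC was the lowest concentration preventing growth after 24 h. Means ± s.d., n=3; ≥3 independent experiments.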"}, "human neutrophils": {"system": "human neutrophils", "experiment": "Neutrophil chemotaxis in transwell system", "type": "cell-based", "settings": "1 h, 37°C, n=3"}, "recombinant M1 protein": {"system": "recombinant M1 protein", "experiment": "Pulldown with His-tagged recombinant M1 as bait / blot", "type": "binding, Streptococcus pyogenes (group A Streptococcus), M1T1"}, "[1]": {"biological_target": "LL-37, human cathelicidin antimicrobial peptide (human)", "experiment": "SPR"}, "recombinant M49 protein": {"biological_target": "T1, recombinant M49 protein (Streptococcus pyogenes (group A …, UniProt P16947 42-359))", "T1 sequence": "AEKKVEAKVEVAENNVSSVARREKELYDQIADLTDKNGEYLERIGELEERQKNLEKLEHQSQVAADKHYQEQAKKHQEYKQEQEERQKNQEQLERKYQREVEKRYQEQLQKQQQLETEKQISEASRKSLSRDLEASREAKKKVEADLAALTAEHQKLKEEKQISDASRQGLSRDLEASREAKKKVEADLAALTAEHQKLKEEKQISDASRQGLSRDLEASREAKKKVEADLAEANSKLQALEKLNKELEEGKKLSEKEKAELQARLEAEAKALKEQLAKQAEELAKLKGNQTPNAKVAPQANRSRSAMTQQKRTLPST", "experiment": "SPR"}, "M1 protein": {"system": "M1 protein", "experiment": "SPR", "type": "binding, Streptococcus pyogenes (group A Streptococcus), M1T1", "settings": "ratio of Kd M49 vs. M1, SPR"}, "[2]": {"system": "M1T1 GAS, wild-type vs. Δemm1", "experiment": "FACS detection of cathelicidin on bacterial surface", "type": "cell-based, Streptococcus pyogenes (group A Streptococcus)", "settings": "recombinant hCAP18, wild-type vs. Δemm1, anti-LL-37 antibody"}}, "note": "Entries after “also recorded” stand apart in the source; their conditions may differ."}
{"molecule": "C=C1CC[C@H](O)C/C1=C/C=C1\\CCC[C@]2(C)[C@@H]([C@H](C)/C=C/[C@H](C)C(C)C)CC[C@@H]12", "note": "[vitamin D]", "values": [{"measurement": "induction of cathelicidin expression", "setting": "cathelicidin", "value": "strongly induces cathelicidin expression"}]}
{"molecule": "KR-20: processed form of cathelicidin expressed by keratinocytes in human skin; de novo synthesis (Anaspec) (KRIVQRIKDFLRNLVPRTES)", "values": [{"measurement": "M1-dependent protection of GAS from killing by the peptide", "setting": "wild-type and Δemm1 GAS", "value": "M1 protected GAS from killing"}]}
{"molecule": "N-formyl-Met-Leu-Phe [fMLP]", "values": [{"measurement": "stimulation of neutrophil chemotaxis", "setting": "human neutrophils", "value": "stimulated robust chemotaxis of neutrophils"}]}
{"molecule": "mCRAMP: active murine form of cathelicidin; de novo synthesis (Anaspec) (ISRLAGLLRKGGEKIGEKLKKIGQKIKNFFQKLVPQPE)", "values": [{"measurement": "binding and inhibition by M1 vs. M49", "setting": "recombinant M1 protein; statement in the in vivo section", "value": "M1 but not M49 binds and inhibits CRAMP"}, {"measurement": "M1-dependent protection of GAS from killing by the peptide", "setting": "wild-type and Δemm1 GAS", "value": "M1 protected GAS from killing"}]}
{"molecule": "recombinant M1 protein (from UniProt Q99XV0) (natural protein)", "values": [{"measurement": "Kd", "setting": "[1]", "value": 1.18, "unit": "µM"}]}
{"molecule": "B1", "values": [{"measurement": "Kd", "setting": "recombinant M49 protein", "value": 9.07, "unit": "µM"}]}
{"molecule": "B2", "values": [{"measurement": "stronger binding of M1 compared to M49 protein (from Kd)", "setting": "M1 protein", "value": 10, "unit": "fold"}, {"measurement": "major cathelicidin form pulled down by M1 from neutrophil lysate", "setting": "recombinant M1 protein; whole lysates from neutrophils, Western blot with anti-LL-37 antibody", "value": "the major cathelicidin form detected was uncleaved hCAP18"}, {"measurement": "binding to bacterial surface", "setting": "[2]", "value": "recombinant hCAP18 bound the GAS surface in an M1-dependent manner; also recorded: Δemm1 GAS binds significantly less hCAP18 than wild-type GAS"}, {"measurement": "antimicrobial activity", "setting": "wild-type and Δemm1 GAS; wild-type and Δemm1 GAS", "value": "lacked antimicrobial activity"}]}
{"molecule": "B3", "values": [{"measurement": "Kd", "setting": "[1]", "value": 62.7, "unit": "µM"}]}
